PglD inh: blocks C. jejuni PglD acetyltransferase activity | purified PglD enzyme, DTNB colorimetric CoA detection | inhibition, % at 12.5 µM | 360,000 compounds, 0.098% hits; in the data active = inhibition above about 16%, passing the limit was not always enough
CAL PDZ FP-1: inhibitors of human CAL PDZ peptide binding; inhibition, % at 20 µM; purified CAL PDZ, TMR-peptide fluorescence polarization, 1 h; Q9HD26; 330,000 compounds, 0.02% hits;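 active = highest replicate inhibition of at least 40%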;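 also: plate controls were DMSO neutral control wells for no effect and unlabeled competitor peptide control wells for full effect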
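Control set: unlabelled peptide and DMSO controls / Material: purified CerCALP PDZ construct / Timing: 1 h incubation at room temperature before polarization reading / Doses: 20 µM, one dose / Detection: fluorescence polarization (mP)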
miR-122 sensor: miR-122 inhibition in Huh7 cells; Huh7 miR-122 Renilla luciferase sensor, 48 h; neutral wells = 0, positive control = 100; activation (reporter increase), % at 12.5 µM; 340,000 compounds, 0.3% hits; AID 602342;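 active = mean replicate activation score at least 90 and every replicate individually at or above 90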;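 also: higher luciferase means less miR-122 activity so hits act as miR-122 inhibitors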
CAL PDZ FP-2: blocks peptide binding to the human CAL PDZ domain; inhibition, % at 24.9 µM; purified CAL PDZ, TMR-peptide fluorescence polarization, 1 h; AID 602252; 300,000 compounds, 0.92% hits; Q9HD26;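 active = mean inhibition of at least 30% with at least half of replicates also reaching 30%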;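 also: 0% = DMSO neutral control and 100% = excess unlabeled competitor peptide PRC23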
Cneo AK release: causes C. neoformans cell lysis; adenylate kinase release luminescence, 4 h; normalised: neutral wells 0, clomiphene wells 100; lysis activity, % at 15 µM; AID 651654; 360,000 compounds, 0.2% hits;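 active = mean lysis activity across replicates of at least 80%, whatever share of replicates individually reach that level; inactive = mean lysis activity below 80%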
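Material – Cryptococcus neoformans yeast cells · Quantity – 5 × 10^6 yeast cells/mL · Buffer or medium – YPD medium · Compound – single dose · Timing – 4 h static compound exposure, 37 °C, read 1 h post-reagent · Signal – adenylate kinase release luminescence · Read-out basis – lysis from increased AK signal · Benchmarks – Clomiphene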
Active calls of the source: *; x = not tested or not shown; [ ] = dose if it differs, or a comment. Most compounds without a hit are left out; they make up all but 1.1% or so of the library.

SMILES	PglD inh	CAL PDZ FP-1	miR-122 sensor	CAL PDZ FP-2	Cneo AK release
O=C(Nc1ccc2c(c1)OCCO2)C1CCN(S(=O)(=O)c2ccccc2)CC1	1	0	177*	-4	1
COc1ccc2c(c1OC)C(=O)OC2Nc1ccccc1S(=O)(=O)C(F)F (stereo unspecified)	-1	x	-4	-8	94*
CCS(=O)(=O)Nc1cccc(C2=NN(S(C)(=O)=O)C(c3cccs3)C2)c1 (stereo unspecified)	-3	-1	3	-6	1
COc1cccc(S(=O)(=O)Nc2ccc3c(c2)OC[C@H](C)NC[C@@H](C)[C@H](OC)CN(C)C3=O)c1	1	x	-14[16.7 µM]	x	87*
CCC(CC)C(=O)NCCc1ccc(OC)cc1	x	-2	-9	-5	x
NC(=O)C1CCCN(C(=O)CCCNC(=O)c2ccc(Cl)cc2)C1 (stereo unspecified)	-9	-1	-4	73*	-1
O=C(Nc1ccccc1)Nc1ccc2c(c1)[C@H]1C[C@H](CC(=O)N3CCCCC3)O[C@H](CO)[C@H]1O2	1	x	-6[16.7 µM]	x	1
COc1ccc(CN(C)C[C@H]2Oc3ccc(NC(=O)Nc4ccc(F)cc4)cc3CC(=O)N([C@@H](C)CO)C[C@@H]2C)cc1	5	x	36[16.7 µM]	x	102*
COc1ccccc1C#Cc1ccc([C@@H]2[C@H]3CN(CCC(F)(F)F)CCCCN3[C@H]2CO)cc1	5	x	-5[16.7 µM]	x	81*
COc1ccccc1CN1CCNC(=O)C1CC(=O)NCc1c(C)n[nH]c1C (stereo unspecified)	x	x	x	51*	x
CC(C)(CNC(=O)c1cc2ccccc2o1)N1CCOCC1	0	0	-2	67*	5
C[C@@H]1CCCCO[C@H](CN(C)C(=O)Nc2ccc(C(F)(F)F)cc2)[C@@H](C)CN([C@@H](C)CO)C(=O)c2cc(NC(=O)c3ccccc3)ccc2O1	1	x	1[16.7 µM]	x	1
CO[C@H]1CN(C)C(=O)c2ccc(NC(=O)c3ccccc3F)cc2OC[C@@H](C)N(C(=O)c2ccccc2F)C[C@H]1C	1	x	17[16.7 µM]	x	-6
Oc1ccc(C(=S)N2CCCC2)cc1	9	0	-2	-1	-1
COC(=O)C1=C(C)NC(C)=C(C(=O)OC)C1c1ccco1	x	-2	x	91*	x
CC(C)n1nc(C(=O)Nc2cccc(S(=O)(=O)NCc3ccco3)c2)c2ccccc2c1=O	x	-1	99*	-3	x
CCCn1nnnc1NCc1cccc(Cl)c1	-3	-7	1	80*	4
O=C1C=C(c2ccc3cc[nH]c3c2)C[C@@H](c2ccc3c(c2)OCO3)C1	7	-1	x	-7	-4
Cc1cc(C)c2c(=O)[nH]c(SCC(=O)Nc3ccccc3)nc2n1	2	0	-4	x	-2
O=C1C(=O)N(CCCO)C(c2ccc(Br)cc2)/C1=C(\O)c1ccc(Br)cc1 (stereo unspecified)	4	-1	-4	6	-2
CCCCOc1ccc(C(=O)NCC(=O)NCc2ccncc2)cc1	7	0	-11	-2	-1
COc1ccc(C)cc1S(=O)(=O)Nc1ccc(F)cc1	-8	-2	113*	-1	2
Cc1cc(C)n2c(SCc3ccc(Br)cc3)nnc2n1	3	x	-4	x	-2
COc1ccc(C(C[N+](=O)[O-])c2c(-c3ccccc3)cc3ccccn23)cc1 (stereo unspecified)	4	-1	6	85*	10
C[C@H](CO)N1C[C@H](C)[C@@H](CN(C)S(=O)(=O)c2cn(C)cn2)Oc2c(NC(=O)Nc3ccccc3)cccc2C1=O	-2	x	34[16.7 µM]	x	97*
SMILES	PglD inh	CAL PDZ FP-1	miR-122 sensor	CAL PDZ FP-2	Cneo AK release
Cc1ccc(-c2cc(C(=O)Nc3ccncc3)c3ccccc3n2)cc1	x	-4	-4	32*	x
Cc1noc(C)c1S(=O)(=O)Nc1ccc2c(c1)C(=O)N([C@H](C)CO)C[C@@H](C)[C@@H](CN(C)C)OCCCC[C@@H](C)O2	-6	x	9[16.7 µM]	x	1
COc1ccc(NC(=O)c2cc3ccccc3oc2=O)cc1	0	x	0	x	-4
O=C(NCc1cccs1)C1CCCN1S(=O)(=O)c1ccccc1F (stereo unspecified)	-6	x	-13	86*	1
CCc1nnc(NC(=O)CCC2CCCCC2)s1	x	0	x	-1	x
O=C1OC(CO)CN1Cc1ccccc1 (stereo unspecified)	-8	x	-11	58*	-1
CC(C)c1c(Cl)c(O)c(-c2ccccc2)c(=O)n1-c1ccc(F)cc1	x	0	x	38*	x
C[C@@H]1CN([C@H](C)CO)C(=O)Cc2cc(NS(C)(=O)=O)ccc2O[C@@H]1CN(C)C(=O)Nc1ccc(C(F)(F)F)cc1	0	x	-5[16.7 µM]	x	5
O=C(Nc1cccc(Cl)c1)N1C[C@H]2[C@@H](c3ccccc31)[C@H](CO)N2CC1CCOCC1	-2	x	-29[16.7 µM]	x	-15
Cc1c(Cl)cccc1NC(=S)N(CCN(C)C)C(C)c1ccccn1 (stereo unspecified)	0	0	4	81*	7
CO[C@H]1CN(C)C(=O)c2cc(NS(C)(=O)=O)ccc2OC[C@@H](C)N(CC2CC2)C[C@H]1C	4	x	x	x	3
CCCC(=O)Nc1ccc2c(c1)OC[C@@H](C)N(C(=O)c1ccccn1)C[C@@H](C)[C@H](OC)CN(C)C2=O	5	x	x	x	6
C[C@H](CO)N1C[C@H](C)[C@H](CN(C)S(=O)(=O)c2cccs2)Oc2ccc(NC(=O)C3CC3)cc2CC1=O	-2	x	-4[16.7 µM]	x	0
CC(O)CNCCNCc1cccs1 (stereo unspecified)	-2	14	x	47*	0
O=C(NCc1cccc(F)c1)C1CCC(=O)N(CCCN2CCOCC2)C1 (stereo unspecified)	3	5	2	1	-2
